Measured values gathered from unrelated publications.
Protocols differ between the studies behind these lines.
Cell line: HeLa
Effect on: cell growth or viability

Compound | method | time | IC50
Nc1cc(I)c(I)cc1N | – | 72 h | 15000 nM
CC[C@@]1(OC(=O)[C@@H](N)Cc2ccccc2)C(=O)OCc2c1cc1n(c2=O)Cc2cc3cc4c(cc3nc2-1)OCO4 | MTT | – | 64 nM
N.N.[Cl][Pt][Cl] | MTT | 48 h | 17000 nM
Nc1cc(Cl)c(Cl)cc1N | – | 72 h | 50000 nM
O=C(Cc1ccc2ccccc2c1)N[C@@H](Cc1ccccc1)C(=O)N[C@@H](Cc1ccccc1)C(=O)N[C@@H](Cc1ccc(OP(=O)(O)O)cc1)C(=O)O | MTT | 48 h | > 500000 nM
CC[C@@]1(OC(=O)[C@@H](N)C(C)C)C(=O)OCc2c1cc1n(c2=O)Cc2cc3cc4c(cc3nc2-1)OCO4 | MTT | – | 114 nM
N.N.[Cl][Pt][Cl] | MTT | 24 h | 2330 nM
C[C@]12C=CC(=O)C[C@@H]1CC[C@@H]1[C@@H]2C(=O)C[C@@]2(C)[C@H]1CC[C@]2(C)O | MTT | 24 h | 19200 nM
N.N.[Cl][Pt][Cl] | – | 72 h | 0.22 µg/mL
CC[C@@]1(OC(=O)[C@@H](N)CCCCN)C(=O)OCc2c1cc1n(c2=O)Cc2cc3cc4c(cc3nc2-1)OCO4 | MTT | – | 24 nM
COc1cc(C(=O)c2cc3c(-c4ccccc4)c(OC)ccc3o2)cc(OC)c1OC | – | – | 25000 nM
COc1c2c(cc3c1OCO3)[C@]13C=C[C@H](OC)C[C@@H]1[N@](C2)C[C@H]3OC(=O)c1ccoc1 | WST-1 | 48 h | > 10000 nM
CC(C)[C@]12O[C@H]1[C@@H]1O[C@]13[C@]1(O[C@H]1C[C@H]1C4=C(CC[C@@]13C)C(=O)OC4)[C@@H]2O | thymidine uptake | 3 h | 41 nM
N#Cc1ccc(NC(=S)NN=Cc2ccc(F)cc2)cc1 | – | 72 h | 68 µg/mL
CC[C@@]1(O)C(=O)OCc2c1cc1n(c2=O)Cc2cc3cc4c(cc3nc2-1)OCO4 | MTT | 72 h | 26 nM
N#Cc1ccc(NC(=S)NN=Cc2ccc(O)cc2)cc1 | – | 72 h | 91 µg/mL
CC[C@@]1(OC(=O)[C@@H](N)CCSC)C(=O)OCc2c1cc1n(c2=O)Cc2cc3cc4c(cc3nc2-1)OCO4 | MTT | – | 95 nM
N#Cc1ccc(NC(=S)NN=Cc2ccc([N+](=O)[O-])cc2)cc1 | – | 72 h | 142 µg/mL
CC[C@@]1(OC(=O)[C@@H]2CCCN2)C(=O)OCc2c1cc1n(c2=O)Cc2cc3cc4c(cc3nc2-1)OCO4 | MTT | – | 200 nM
